Data set [1] in a line: Plasma clearance in CD-1 mouse at 1 mg/kg, iv administered as bolus by LC-MS/MS analysis. The data set is classed as ADME, organism-based.
Data set [2] in a line: Protein binding in CD-1 mouse plasma. The data set is classed as ADME, cell-free. Particulars: read-out: PPB (converted).
Data set [3] is described as follows: Cmax in CD-1 mouse at 200 mg/kg, po administered as suspension by LC-MS/MS analysis. More on the design: dose 200 mg/kg, route oral. The data set is classed as ADME, organism-based. To be noted: in vivo.
Data set [4] in a line: Cmax in CD-1 mouse at 5 mg/kg, po administered as suspension by LC-MS/MS analysis. The data set is classed as ADME, organism-based. Also on record: dose 5 mg/kg, route oral. Particulars: in vivo.
A short description of data set [5]: AUC in CD-1 mouse at 1 mg/kg, iv administered as bolus by LC-MS/MS analysis. The data set is classed as ADME, organism-based. Particulars: in vivo.
The nature of data set [6]: AUC in CD-1 mouse at 50 mg/kg, po administered as suspension by LC-MS/MS analysis. To be noted: in vivo. Format: ADME, organism-based.
The nature of data set [7]: Cmax in CD-1 mouse at 100 mg/kg, po administered as suspension by LC-MS/MS analysis. Format: ADME, organism-based. Also on record: dose 100 mg/kg, route oral. Particulars: in vivo.
Data set [8] is described as follows: Volume of distribution at steady state in CD-1 mouse at 1 mg/kg, iv administered as bolus by LC-MS/MS analysis. The data set is classed as ADME, organism-based. Particulars: in vivo, read-out: Vdss.
A short description of data set [9]: Apparent permeability across apical to basolateral side in MDCK cells. The data set is classed as ADME, cell-based, Canis lupus familiaris. Particulars: dog.
Data set [10] in a line: AUC in CD-1 mouse at 200 mg/kg, po administered as suspension by LC-MS/MS analysis. Format: ADME, organism-based. Particulars: in vivo.
Data set [11] in a line: Half life in CD-1 mouse at 1 mg/kg, iv administered as bolus by LC-MS/MS analysis. To be noted: in vivo. Format: ADME, organism-based.
A short description of data set [12]: Cmax in CD-1 mouse at 1 mg/kg, iv administered as bolus by LC-MS/MS analysis. Format: ADME, organism-based. More on the design: dose 1 mg/kg, route intravenous. To be noted: in vivo.
Data set [13] in a line: Oral bioavailability in CD-1 mouse at 5 mg/kg. The data set is classed as ADME, organism-based. Particulars: in vivo. The gist of the method:
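Bioavailability was derived from paired intravenous and oral administration in mice, with the oral dose at 5 mg/kg.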

Data set [14] is described as follows: AUC in CD-1 mouse at 5 mg/kg, po administered as suspension by LC-MS/MS analysis. The data set is classed as ADME, organism-based. Particulars: in vivo.
Data set [15] is described as follows: AUC in CD-1 mouse at 100 mg/kg, po administered as suspension by LC-MS/MS analysis. The data set is classed as ADME, organism-based. To be noted: in vivo.
The nature of data set [16]: Cmax in CD-1 mouse at 50 mg/kg, po administered as suspension by LC-MS/MS analysis. Format: ADME, organism-based. More on the design: dose 50 mg/kg, route oral. To be noted: in vivo.
The nature of data set [17]: Lipophilicity, log D of the compound at pH 7.4 by high throughput method. Format: physicochemical. Particulars: buffer.
The target of data set [18] is L-lactate dehydrogenase B chain (Homo sapiens, UniProt P07195). As to the kind of experiment: Inhibition of human recombinant carboxy-terminal His-tagged LDHB by UV endpoint assay.
Chain of L-lactate dehydrogenase B chain (P07195 whole entry): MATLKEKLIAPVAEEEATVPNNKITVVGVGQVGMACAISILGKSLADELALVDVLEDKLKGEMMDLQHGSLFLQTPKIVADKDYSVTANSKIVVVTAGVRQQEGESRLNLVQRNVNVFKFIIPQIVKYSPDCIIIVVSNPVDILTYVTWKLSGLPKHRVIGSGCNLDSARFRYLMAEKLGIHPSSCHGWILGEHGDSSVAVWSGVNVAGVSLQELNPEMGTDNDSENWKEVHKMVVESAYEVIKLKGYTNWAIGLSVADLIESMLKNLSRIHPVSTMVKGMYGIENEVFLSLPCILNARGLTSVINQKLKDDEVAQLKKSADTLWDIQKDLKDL

As usually defined, the clearance is a measure of how efficiently the substance is removed, as volume per time. What is called Cmax is the peak of the concentration-time curve. As usually defined, the AUC is concentration integrated over time. The Papp A→B is how fast a substance crosses the layer from the apical side. As a reminder, the half-life is how long it takes for the measured level to halve. Low values mean rapid decline, high ones slow decline. The bioavailability is the share of a dose that reaches the circulation, judged against a reference dose that is usually intravenous. Read a low bioavailability as poor availability. As a reminder, the logD is lipophilicity at a set pH, counting ionised and neutral species. Read a low logD as a more hydrophilic compound. `O=C1N[C@](c2ccc(N3CCOCC3)cc2)(c2ccsc2)CC(O)=C1Sc1ccccc1Cl` returned a clearance in data set [1] of 21.1 mL/min/kg. Further, the fraction unbound in data set [2] was 0.009. In addition, the maximum concentration (Cmax) was determined as 440 µM in data set [3]; 1.7 µM in [4]; 224 µM in data set [7]; 2.5 µM in data set [12]; 60.7 µM in data set [16]. For the same molecule, the AUC worked out at 1.5 µM·h in [5]; 125 µM·h in data set [6]; 403 µM·h in data set [10]; 5.1 µM·h in data set [14]; 250 µM·h in data set [15]. Besides, the Vd in data set [8] turned out to be 1.4 L/kg. The Papp A→B in data set [9] amounted to 3.4 ×10⁻⁶ cm/s. The molecule further had a half-life in data set [11] of 1 h. Besides, in [13], the bioavailability was 70%. In data set [17], this molecule had a logD of 0.6.

In data set [17], `O=C1NC(c2ccc(N3CCC4(CC3)COC4)cc2)(c2ccsc2)CC(O)=C1Sc1ccccc1Cl` (stereo not given) showed a logD of 0.7.

In data set [17], `COC1CCN(c2ccc(C3(c4ccsc4)CC(O)=C(Sc4ccccc4Cl)C(=O)N3)cc2)CC1` (racemic) had a logD of 1.2.

In data set [17], `N#CC1CCN(c2ccc(C3(c4ccsc4)CC(O)=C(Sc4ccccc4Cl)C(=O)N3)cc2)CC1` (stereo not given) showed a logD of 0.8.

On to `O=C1NC(c2ccc(C3CCCCC3)cc2)(c2ccsc2)CC(O)=C1Sc1ccccc1Cl` (racemic), for which the logD in [17] stood at 3.5.

Turning to `CC1(C)CN(c2ccc(C3(c4ccsc4)CC(O)=C(Sc4ccccc4Cl)C(=O)N3)cc2)CCO1` (stereo not given), the logD in data set [17] was 1.3.

`O=C1NC(c2ccsc2)(c2cccc(NC3CCOCC3)c2)CC(O)=C1Sc1ccccc1Cl` (racemic): in data set [9], the Papp A→B stood at 0.5 ×10⁻⁶ cm/s. Also, the logD in [17] is -0.3.

One may read the IC50 as the concentration that gives 50% inhibition. As for `COc1ccc(C2(c3ccsc3)CC(O)=C(Sc3ccccc3Cl)C(=O)N2)cc1` (stereo not given), in data set [18], the IC50 was 0.21 µM.

Take `O=C1NC(c2ccc(N3CCCCC3)cc2)(c2ccsc2)CC(O)=C1Sc1ccccc1Cl` (racemic): in data set [2], the fraction unbound was less than 0.001. For the same molecule, the Papp A→B in [9] amounted to 1.7 ×10⁻⁶ cm/s. This molecule had a logD in data set [17] of 2.1.

`O=C1NC(c2ccsc2)(c2cccc(Nc3ccc(F)cc3)c2)CC(O)=C1Sc1ccccc1Cl` (racemic): the fraction unbound in data set [2] was less than 0.001. Besides, the Papp A→B in [9] was 1 ×10⁻⁶ cm/s. The logD in [17] came out at 2.4.

Turning to `O=C1NC(c2ccc(N3CCOCC3=O)cc2)(c2ccsc2)CC(O)=C1Sc1ccccc1Cl` (stereo not given), the logD in [17] turned out to be 0.4.

Regarding `O=C1NC(c2ccccc2)(c2cscn2)CC(O)=C1Sc1ccccc1Cl` (stereo not given), the IC50 in [18] came to 2.3 µM.

On to `O=C1NC(c2ccccc2)(c2ccsc2)CC(O)=C1Sc1ccccc1Cl` (stereo not given), for which the Papp A→B in data set [9] stood at 7.4 ×10⁻⁶ cm/s. In data set [17], this molecule showed a logD of 0.8.

Turning to `N#Cc1ccc(C2(c3ccsc3)CC(O)=C(Sc3ccccc3Cl)C(=O)N2)cc1` (stereo not given), in [18], the IC50 came out at 1.1 µM.

`O=C1NC(c2ccsc2)(c2ccccn2)CC(O)=C1Sc1ccccc1Cl` (stereo not given): the IC50 in data set [18] was greater than 10 µM.

For `O=C1NC(c2ccccc2)(c2ccccc2)CC(O)=C1Sc1ccccc1Cl`, in data set [2], the fraction unbound was 0.007. For the same molecule, the IC50 in data set [18] was found to be 2.2 µM. The Papp A→B in [9] was 9.4 ×10⁻⁶ cm/s. The molecule further came in with a logD in [17] of 1.4.

`CC1CN(c2ccc(C3(c4ccsc4)CC(O)=C(Sc4ccccc4Cl)C(=O)N3)cc2)CC(C)O1` (stereo not given): the fraction unbound in data set [2] is less than 0.001. Also, the Papp A→B in data set [9] was found to be 6 ×10⁻⁶ cm/s. This molecule also registered a logD in data set [17] of 1.3.

Turning to `O=C1NC(c2ccsc2)(c2ccccc2F)CC(O)=C1Sc1ccccc1Cl` (stereo not given), in [18], the IC50 worked out at 1.8 µM.

Values taken from ChEMBL document CHEMBL4428136, “Cell Active Hydroxylactam Inhibitors of Human Lactate Dehydrogenase with Oral Bioavailability in Mice” (ACS Med Chem Lett, 2016).
